Screening data from PubChem.
Compounds with a hit are over-represented: about 2% of the library has one in this group of screens.
SIAE inh: inhibitors of human sialic acid acetylesterase SIAE. SIAE FP-Rh probe binding, fluorescence polarization. inhibition, % at 9.66 µM. actives 0.69% (n = 370,000);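 active = inhibition above a cutoff: mean of compounds within the control limits plus 3 SD of those, cut at about 17% in these data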;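 note: 0% = plate median of compound wells and 100% = probe without SIAE protein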
Target sequence (Q9HAT2 whole entry, looked up): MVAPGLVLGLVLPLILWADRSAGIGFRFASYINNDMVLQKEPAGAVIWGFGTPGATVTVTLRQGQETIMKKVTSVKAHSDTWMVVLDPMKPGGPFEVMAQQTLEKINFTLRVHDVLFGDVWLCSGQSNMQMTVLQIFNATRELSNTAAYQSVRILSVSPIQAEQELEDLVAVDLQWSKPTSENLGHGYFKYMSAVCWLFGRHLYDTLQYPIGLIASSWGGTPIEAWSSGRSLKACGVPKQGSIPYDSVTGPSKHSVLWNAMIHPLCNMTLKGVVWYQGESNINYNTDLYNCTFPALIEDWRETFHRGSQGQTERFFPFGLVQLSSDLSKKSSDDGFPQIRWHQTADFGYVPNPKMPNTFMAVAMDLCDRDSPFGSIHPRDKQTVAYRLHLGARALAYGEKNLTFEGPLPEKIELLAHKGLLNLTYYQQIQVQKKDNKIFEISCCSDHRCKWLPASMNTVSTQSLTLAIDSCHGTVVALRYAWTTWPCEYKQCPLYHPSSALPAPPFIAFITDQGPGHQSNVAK
HTRA1 inhibitor: inhibitors of human serine peptidase HTRA1. AID 504803. recombinant HTRA1, FP-rhodamine activity-based probe, fluorescence polarization. inhibition, % at 5.96 µM. actives 0.5% (n = 340,000); in the data active = inhibition above about 36%;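 note: 0% = enzyme with DMSO and 100% = wells lacking enzyme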
TDP2 absorb: blocks human TDP2 phosphodiesterase activity; recombinant TDP2, T5PNP hydrolysis, p-nitrophenol absorbance 415 nm; inhibition, % at 12.8 µM; actives 0.34% (n = 370,000); O95551;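 active = inhibition above the mean of all tested compounds plus 3 SD, set per campaign, cut at about 25% in these data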;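 note: 0% = DMSO with enzyme and 100% = buffer with substrate but no TDP2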
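System – recombinant human TDP2 · Quantity – TDP2 enzyme at 120 nM final · Doses – single concentration, 12.8 µM nominal, with 1% DMSO · Incubation – 2 h at 37 °C · Measured by – epi absorbance of p-nitrophenol freed from T5PNP by hydrolysis · Read-out – % inhibition relative to enzyme-containing and enzyme-free wells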
TCR-CD3 inh: human TCR-CD3 binding inhibition; TAMRA-labeled TCR probe fluorescence, biochemical; inhibition, % at 9.4 µM; actives 0.37% (n = 360,000); AID 651800; in the data active = inhibition above about 19%;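 note: recombinant mutant TCR 2C K166C tagged with TAMRA read by polarization; 0% = receptor in buffer alone and 100% = receptor with positive control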
ABHD4 inh: inhibitors of mouse ABHD4; Q8VD66; purified mABHD4, FP-Rh probe fluorescence polarization; inhibition, % at 8.92 µM; actives 0.54% (n = 370,000);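 active = inhibition exceeding the mean over every tested compound plus 3 SD, cut at about 30% in these data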;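 note: 0% = plate median of compound wells and 100% = S159A mutant with DMSO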
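Assay system: mABHD4 protein; medium: HEPES pH 7.0, NaCl, Pluronic buffer; dosing: 8.92 µM, single dose; schedule: 45 min + 60 min at 25 °C; signal: FP readout, ex 525 nm / em 598 nm; read-out: normalized percent inhibition of probe labeling; repeats: single replicate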
PAD4 inh: PAD4 (human) enzyme inhibition; Q9UM07; recombinant PAD4, RCA probe fluorescence polarization; inhibition, % at 6.36 µM; actives 0.41% (n = 330,000);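 active = percent inhibition above a cutoff equal to the mean of all tested compounds plus 3 SD, cut at about 15% in these data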;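 note: 0% = PAD4 with RCA probe and DMSO and 100% = probe without PAD4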
HTRA1 inh conf: HTRA1 (human) inhibition, confirmation; recombinant HTRA1, FP-rhodamine activity-based probe, fluorescence polarization; inhibition, % at 5.96 µM; shares compounds with HTRA1 inhibitor; actives 66% (n = 1,600); AID 540248;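 active = mean inhibition over three repeats above a set limit taken from the earlier primary screen, cut at about 37% in these data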;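 note: 0% = HTRA1 with DMSO and 100% = wells lacking HTRA1; inhibitors block probe binding so polarization drops and inhibition rises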
Numbers without * were called inactive.

Screening Cc1ccc(C(=O)N/C(=C\c2ccccc2)C(=O)NCC2CCCO2)cc1 (centres undefined) returned SIAE inh -3.9, HTRA1 inhibitor -1.6, TDP2 absorb 4.5, TCR-CD3 inh -2.0, ABHD4 inh -1.3 and PAD4 inh -2.7.
`Cc1ccc(C)c(N=Nc2ccc(O)c3ncccc23)c1` gave SIAE inh 10.7, HTRA1 inhibitor 51.7*, TDP2 absorb -7.1, TCR-CD3 inh -0.4, ABHD4 inh 8.6, PAD4 inh -2.6 and HTRA1 inh conf 65.6*.
COc1ccc(Nc2nc3ccccc3s2)cc1 was read as SIAE inh 5.8, HTRA1 inhibitor 5.6, TDP2 absorb 3.4, TCR-CD3 inh 4.2, ABHD4 inh 2.4 and PAD4 inh -2.9.
Oc1c(CNc2ccccc2)cc(COCc2ccccc2)c2cccnc12 was read as SIAE inh 19.2*, HTRA1 inhibitor 49.1*, TDP2 absorb -1.5, TCR-CD3 inh -4.0, ABHD4 inh 8.1, PAD4 inh -7.1 and HTRA1 inh conf 15.0.
Screening CN(C)S(=O)(=O)c1cccc(-c2csc(N/N=C/c3ccco3)n2)c1 returned SIAE inh 3.3, HTRA1 inhibitor -4.2, TDP2 absorb 8.3, TCR-CD3 inh 5.7, ABHD4 inh 13.8 and PAD4 inh -1.5.
Cc1nc(N2CCN(Cc3nc4ccccc4[nH]3)CC2)c2oc3ccccc3c2n1 was read as SIAE inh -1.6, HTRA1 inhibitor -12.7, TDP2 absorb -0.1, TCR-CD3 inh -1.9, ABHD4 inh -8.6 and PAD4 inh -2.2.
Cc1ccc(Nc2c([N+](=O)[O-])ccc3c2=NC2(CCCCC2)N=3)cc1 was read as SIAE inh 16.6, HTRA1 inhibitor 37.1*, TDP2 absorb 15.6, TCR-CD3 inh -11.3, ABHD4 inh 14.9, PAD4 inh -2.3 and HTRA1 inh conf 74.6*.
`CCNS(=O)(=O)c1ccc(CCC(=O)N2CCc3ccccc3C2)cc1` gave SIAE inh 1.6, HTRA1 inhibitor 3.1, TDP2 absorb -17.7, TCR-CD3 inh -2.4, ABHD4 inh -0.4 and PAD4 inh -2.1.
O=C(CSc1nc2ccccc2s1)NCCCN1CCOCC1 was read as SIAE inh 1.1, HTRA1 inhibitor -0.4, TDP2 absorb 0.5, TCR-CD3 inh 10.1, ABHD4 inh 2.3 and PAD4 inh 1.8.
`Cc1cccc2sc(NNC(=O)c3ccc(S(=O)(=O)N4CCc5ccccc5C4)cc3)nc12` gave SIAE inh 12.6, HTRA1 inhibitor 44.5*, TDP2 absorb -18.9, TCR-CD3 inh 4.8, ABHD4 inh 4.5, PAD4 inh -2.4 and HTRA1 inh conf 33.4.
Screening O=C(Cc1cn(Cc2ccccc2)c2ccccc12)Nc1ccc(Oc2cccnc2)cc1 returned SIAE inh -6.7, TDP2 absorb -3.9, TCR-CD3 inh -0.6 and ABHD4 inh -9.1.
For CN1CCN(c2cc(-c3cc(O)c4ncccc4c3)ccn2)CC1 the results were SIAE inh 3.8, HTRA1 inhibitor 47.4*, TDP2 absorb 0.4, TCR-CD3 inh -5.6, ABHD4 inh 19.2, PAD4 inh -6.0 and HTRA1 inh conf 61.8*.
`c1ccc(COc2cccc(CNCc3cccnc3)c2)cc1` gave SIAE inh 2.2, HTRA1 inhibitor -11.0, TDP2 absorb 8.1, TCR-CD3 inh 4.2, ABHD4 inh 2.4 and PAD4 inh -2.0.
For O=c1[nH]c2ccc(Br)cc2c(-c2ccccc2)c1N1CCOCC1 the results were SIAE inh -2.1, HTRA1 inhibitor 10.2, TDP2 absorb 0.8, TCR-CD3 inh -2.3, ABHD4 inh 4.6 and PAD4 inh 5.7.
Screening Cc1ccc(-c2ccc3c(c2)O[C@H](CN(C)C(=O)Nc2ccc(C(F)(F)F)cc2)[C@H](C)CN([C@H](C)CO)S3(=O)=O)cc1 returned SIAE inh -22.4, TDP2 absorb -1.9, TCR-CD3 inh 7.4 and ABHD4 inh -31.8.
Screening CCN(C[C@H]1N[C@@](CC)(C(=O)OC)[C@H]2C(=O)N(C)C(=O)[C@@H]12)S(=O)(=O)c1ccc(OC)cc1 returned SIAE inh -0.9, HTRA1 inhibitor -5.8, TDP2 absorb -1.1, TCR-CD3 inh -5.1, ABHD4 inh 6.5 and PAD4 inh -1.8.
COC1=CC(=O)C(O)=C(CCCCCCC/C=C/CCCCCCCC2=C(O)C(=O)C=C(OC)C2=O)C1=O was read as HTRA1 inhibitor 64.4*, PAD4 inh 5.7 and HTRA1 inh conf 93.5*.
`O=C(CSc1nc2ccccc2s1)N1CCOCC1` gave SIAE inh 2.3, HTRA1 inhibitor 161.1*, TDP2 absorb -2.4, TCR-CD3 inh 6.3, ABHD4 inh 2.6, PAD4 inh 4.1 and HTRA1 inh conf -2.1.
`O=S(=O)(c1cccnc1)N1CCn2cccc2C1c1ccccc1F` (centres undefined) gave SIAE inh 4.6, HTRA1 inhibitor 77.2*, TDP2 absorb 15.5, TCR-CD3 inh 4.3, ABHD4 inh 2.8, PAD4 inh -2.0 and HTRA1 inh conf 28.9.
Screening O=C(c1ccccc1C(F)(F)F)N1CCC(Oc2cccnc2)CC1 returned SIAE inh 1.5, TDP2 absorb 0.6 and ABHD4 inh 5.7.
CN1c2ccccc2N(C)C1(C)c1cccc2ccccc12 was read as SIAE inh 5.9, HTRA1 inhibitor 47.2*, TDP2 absorb -19.9, TCR-CD3 inh 4.9, ABHD4 inh 10.2, PAD4 inh -1.4 and HTRA1 inh conf -2.4.
`O=Cc1ccc(O)c2ncccc12` gave HTRA1 inhibitor 36.4* and HTRA1 inh conf 60.0*.
For COCCn1c(C)cc(/C=N/NC(=O)c2cc3ccccc3cc2O)c1C the results were HTRA1 inhibitor 43.6*, PAD4 inh -3.1 and HTRA1 inh conf 20.7.
Cc1cccc(-c2cccc3c4c([nH]c23)[C@@H]2C[C@H](N(C)C(=O)Nc3ccccc3)[C@H]([C@H](C)O)C(=O)N2CC4)c1 was read as SIAE inh -1.2, TDP2 absorb -6.9 and ABHD4 inh -23.0.
Nc1ccn([C@@H]2O[C@H](C(=O)NCCCN3CCCC3=O)[C@@H](O)[C@H]2O)c(=O)n1 was read as SIAE inh 2.8, TDP2 absorb 7.9, TCR-CD3 inh 7.0 and ABHD4 inh 6.3.
Screening O=C(CN1C(=O)/C(=C\c2ccco2)SC1=S)Nc1ccc(O)cc1C(=O)O returned SIAE inh 8.7, HTRA1 inhibitor -4.5, TDP2 absorb 24.4, TCR-CD3 inh -4.1, ABHD4 inh -21.2 and PAD4 inh -18.0.
For COc1ccc(/C=N/Nc2ccccn2)c(OC)c1OC the results were SIAE inh 1.9, HTRA1 inhibitor 2.2, TDP2 absorb -15.1, TCR-CD3 inh 2.3, ABHD4 inh 1.9 and PAD4 inh -2.8.
CCC(=O)Nc1cccc(C2=NOC3(C2)C[C@@H](C(N)=O)N(C(=O)C(c2ccccc2)c2ccccc2)C3)c1 (some centres undefined) was read as SIAE inh -2.7, HTRA1 inhibitor -20.4, TDP2 absorb 1.4, TCR-CD3 inh 1.5, ABHD4 inh -13.4 and PAD4 inh 1.2.
